Each structure is given as a SMILES string.

The source of these data is PMC11293336 (Cell Reports Medicine, 2024).

The subject of data set [1] is recurrent high-grade glioma. The data set can be described thus: Tumor response and survival, GATOR trial. It counts as in vivo, human. The conditions noted are these: oral, 19 participants. The essentials: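 Oral dosing 1,200–6,000 mg/day, days 1–5 every 28 days, in recurrent grade III–IV glioma. OS ran from registration to death from any cause, censored at last known alive. PFS ran from registration to progression, censored if still on treatment or at last progression-free date. Medians by Kaplan–Meier; confidence intervals by Brookmeyer-Crowley method.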

Data set [2] relates to advanced refractory solid tumors. The following applies: intravenous; cited from earlier work.

In the case of `COc1ccc(C[C@@H](C)[C@@H](C)Cc2ccc(OC)c(OC)c2)cc1OC` [terameprocol, meso-tetra-O-methyl nordihydroguaiaretic acid], the “partial or complete responses” value in data set [1] was “no partial or complete responses”. Besides, in data set [2], the “dose at which DLT was demonstrated” value is 3,300 mg/day, the partial response was 1/29 and the stable disease is recorded as 6/29.
